This note sets out measurements from ChEMBL document CHEMBL1155848 (J Med Chem, 2008).

Series [1] deals with T1, Cytochrome P450 3A4 (Homo sapiens, UniProt P08684). Description: Inhibition of human recombinant CYP3A4 using 7-benzyloxyquinoline substrate. Format: ADME. A digest of the protocol: (§1)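 Recombinant human CYP450 microsomal protein (0.1 mg/mL) with substrate and a concentration range of compound (dissolved in methanol), preincubated 10 min at 37 °C in 50 mM potassium phosphate pH 7.4. Reaction started with an NADPH-generating system. Fluorescent metabolite formation followed over 10 min. Rates converted to percent of mean control rate, and IC50 derived from the plot. Miconazole served as positive control.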

Series [2] addresses Cytochrome P450 2D6 (Homo sapiens, UniProt P10635). Briefly: Inhibition of human recombinant CYP2D6. The class given is ADME. A digest of the protocol: (§2)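 Recombinant human CYP450 microsomal protein (0.1 mg/mL) with substrate in 50 mM potassium phosphate, pH 7.4. Compound (range of concentrations, methanol) preincubated 10 min at 37 °C. Reaction started with an NADPH-generating system. Fluorescent metabolite formation followed over 10 min. Rates converted to percent of mean control; IC50 from the slope of the plot. Miconazole included as positive control.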

Series [3] has as its target T1, Cytochrome P450 3A4. Description: Inhibition of human recombinant CYP3A4 using diethoxyfluorescein substrate. Format: ADME. A digest of the protocol:
as §1

Series [4] concerns HUVEC. Description: Inhibition of VEGF-induced HUVEC proliferation by BrdU incorporation method after 72 hrs. The settings on record: Homo sapiens. Format: functional, cell-based. A digest of the protocol:
(§3)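 HUVEC seeded in 5% FBS medium on type 1 collagen, held overnight at 37 °C, 5% CO2. Inhibitor at various concentrations added in serum-free medium. After 30 min, VEGF (10 ng/mL) or bFGF (0.3 ng/mL) added. Cells incubated a further 72 h, with BrdU (10 µM) present for the last 18–24 h. Incorporation read by ELISA; IC50 from fit of y = Vmax(1 − x/(K + x)).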

Series [5] addresses Cytochrome P450 2C9 (Homo sapiens, UniProt P11712). Description: Inhibition of human recombinant CYP2C9. The class given is ADME.
For series [6], the target named is Cytochrome P450 2C19 (Homo sapiens, UniProt P33261). Description: Inhibition of human recombinant CYP2C19. The class given is ADME. A digest of the protocol:
as §2

In series [7] the test system is HUVEC. Description: Inhibition of VEGF-induced HUVEC proliferation. The class given is functional, cell-based. The settings on record: Homo sapiens. A digest of the protocol: as §3
In series [8] the test system is HUVEC. Description: Inhibition of basic-fibroblast growth factor-induced HUVEC proliferation. The class given is functional, cell-based. The settings on record: Homo sapiens. A digest of the protocol:
as §3

For series [9], the target named is T2, Vascular endothelial growth factor receptor 2 (Homo sapiens, UniProt P35968). Description: Inhibition of VEGFR2.
Series [10] in a line: Oral bioavailability in rat at 10 mg/kg. The class given is ADME, organism-based. The conditions noted are these: in vivo.
Series [11] can be described thus: Clearance in rat at 10 mg/kg. Format: ADME, organism-based. Set-up: dose 10 mg/kg. The conditions noted are these: in vivo.
Series [12] deals with T2, Vascular endothelial growth factor receptor 2. Briefly: Inhibition of human recombinant VEGFR2.
The nature of series [13]: Plasma concentration in mouse at 100 mg/kg, po after 12 hrs. The class given is ADME, organism-based. Further details: dose 100 mg/kg, route oral.
Series [14] can be described thus: Antitumor activity against human A375P cells xenografted in mouse assessed as inhibition of tumor growth at 10 mg/kg, po relative to control. Format: functional. For orientation: A xenograft is tissue or cells of one species grown in another, often human tumour cells in immunodeficient mice.
In series [15] the test system is HT-29. Briefly: Antitumor activity against human HT29 cells xenografted in mouse assessed as inhibition of tumor growth at 30 mg/kg, po relative to control. Format: functional.
Series [16] deals with Mus musculus. Description: Inhibition of angiogenesis in Swiss Nu/Nu mouse assessed as hemoglobin content at 30 mg/kg, po by bFGF/matrigel plug assay. The class given is functional.
Series [17] has as its system Mus musculus. Briefly: Inhibition of angiogenesis in Swiss Nu/Nu mouse assessed as hemoglobin content at 10 mg/kg, po by bFGF/matrigel plug assay. Format: functional.
The nature of series [18]: Oral bioavailability in dog at 1 mg/kg. The class given is ADME, organism-based, Canis lupus familiaris. The conditions noted are these: in vivo.
The nature of series [19]: Clearance in monkey at 5 mg/kg. Format: ADME, organism-based, Macaca mulatta. Set-up: dose 5 mg/kg. The settings on record: rhesus monkey, in vivo.
The test system of series [20] is HT-29. Briefly: Antitumor activity against human HT29 cells xenografted in mouse assessed as inhibition of tumor growth at 100 mg/kg, po relative to control. The class given is functional.
For series [21], the system named is HN5. Description: Antitumor activity against human HN5 cells xenografted in mouse assessed as inhibition of tumor growth at 100 mg/kg, po relative to control. Format: functional.
Series [22] is described as follows: Oral bioavailability in monkey at 5 mg/kg. The class given is ADME, organism-based, Macaca mulatta. The settings on record: rhesus monkey, in vivo.
Series [23] concerns HN5. Briefly: Antitumor activity against human HN5 cells xenografted in mouse assessed as inhibition of tumor growth at 10 mg/kg, po relative to control. Format: functional.
Series [24] in a line: AUC (0 to infinity) in mouse at 10 mg/kg, po. Format: ADME, organism-based. Set-up: time infinity, dose 10 mg/kg, route oral. The conditions noted are these: plasma.
Series [25] in a line: Plasma concentration in mouse at 30 mg/kg, po after 12 hrs. Format: ADME, organism-based. Set-up: dose 30 mg/kg, route oral.
A short description of series [26]: AUC (0 to infinity) in mouse at 100 mg/kg, po. The settings on record: plasma. Set-up: time infinity, dose 100 mg/kg, route oral. The class given is ADME, organism-based.
The nature of series [27]: Plasma concentration in mouse at 10 mg/kg, po after 12 hrs. Format: ADME, organism-based. Further details: dose 10 mg/kg, route oral.
The nature of series [28]: Protein binding in mouse plasma by equilibrium dialysis. The settings on record: read-out: PPB. The class given is ADME, cell-free. (In equilibrium dialysis only unbound substance equilibrates across the membrane.)
Series [29] is described as follows: Antitumor activity against human A375P cells xenografted in mouse assessed as inhibition of tumor growth at 100 mg/kg, po relative to control. The class given is functional.
Series [30] is described as follows: Clearance in dog at 1 mg/kg. Further details: dose 1 mg/kg. The class given is ADME, organism-based, Canis lupus familiaris. The settings on record: in vivo.
Series [31] relates to Mus musculus. Description: Inhibition of angiogenesis in Swiss Nu/Nu mouse assessed as hemoglobin content at 100 mg/kg, po by bFGF/matrigel plug assay. The class given is functional.
The test system of series [32] is HN5. Briefly: Antitumor activity against human HN5 cells xenografted in mouse assessed as inhibition of tumor growth at 30 mg/kg, po relative to control. Format: functional.
The subject of series [33] is HT-29. Description: Antitumor activity against human HT29 cells xenografted in mouse assessed as inhibition of tumor growth at 10 mg/kg, po relative to control. The class given is functional.
Series [34] in a line: Antitumor activity against human A375P cells xenografted in mouse assessed as inhibition of tumor growth at 30 mg/kg, po relative to control. Format: functional.
Series [35] in a line: AUC (0 to infinity) in mouse at 30 mg/kg, po. The class given is ADME, organism-based. Set-up: dose 30 mg/kg, route oral, time infinity. The settings on record: plasma.

pIC50: −log10 of the molar value.

Cytochrome P450 2C19, sequence (P33261 whole entry): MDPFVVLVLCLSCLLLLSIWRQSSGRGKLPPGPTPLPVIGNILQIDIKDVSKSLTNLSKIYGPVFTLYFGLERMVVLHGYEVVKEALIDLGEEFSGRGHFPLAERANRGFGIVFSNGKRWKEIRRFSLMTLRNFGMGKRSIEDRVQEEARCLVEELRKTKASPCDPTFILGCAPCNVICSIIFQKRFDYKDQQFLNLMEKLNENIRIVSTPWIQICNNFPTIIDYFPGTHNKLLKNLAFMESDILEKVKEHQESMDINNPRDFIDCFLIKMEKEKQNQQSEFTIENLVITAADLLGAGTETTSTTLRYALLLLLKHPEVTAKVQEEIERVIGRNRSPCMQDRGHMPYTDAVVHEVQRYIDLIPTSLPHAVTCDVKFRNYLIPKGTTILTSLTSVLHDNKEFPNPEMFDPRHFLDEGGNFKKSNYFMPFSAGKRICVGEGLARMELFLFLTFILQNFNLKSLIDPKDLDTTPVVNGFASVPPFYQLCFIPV
Cytochrome P450 2D6, sequence (P10635 whole entry): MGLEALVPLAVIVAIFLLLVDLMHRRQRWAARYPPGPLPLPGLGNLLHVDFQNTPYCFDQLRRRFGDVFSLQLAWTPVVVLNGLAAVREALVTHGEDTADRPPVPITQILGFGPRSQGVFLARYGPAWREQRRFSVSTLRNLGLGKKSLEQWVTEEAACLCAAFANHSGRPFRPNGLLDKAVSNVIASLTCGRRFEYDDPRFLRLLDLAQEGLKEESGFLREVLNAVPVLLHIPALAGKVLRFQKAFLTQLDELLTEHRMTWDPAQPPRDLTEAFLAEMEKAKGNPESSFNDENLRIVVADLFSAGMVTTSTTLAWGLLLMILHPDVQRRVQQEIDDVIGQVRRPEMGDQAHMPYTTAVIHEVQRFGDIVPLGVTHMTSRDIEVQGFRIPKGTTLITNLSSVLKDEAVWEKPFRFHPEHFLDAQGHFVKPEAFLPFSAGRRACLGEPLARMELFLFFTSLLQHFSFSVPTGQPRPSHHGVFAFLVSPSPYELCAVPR
Cytochrome P450 2C9, sequence (P11712 whole entry): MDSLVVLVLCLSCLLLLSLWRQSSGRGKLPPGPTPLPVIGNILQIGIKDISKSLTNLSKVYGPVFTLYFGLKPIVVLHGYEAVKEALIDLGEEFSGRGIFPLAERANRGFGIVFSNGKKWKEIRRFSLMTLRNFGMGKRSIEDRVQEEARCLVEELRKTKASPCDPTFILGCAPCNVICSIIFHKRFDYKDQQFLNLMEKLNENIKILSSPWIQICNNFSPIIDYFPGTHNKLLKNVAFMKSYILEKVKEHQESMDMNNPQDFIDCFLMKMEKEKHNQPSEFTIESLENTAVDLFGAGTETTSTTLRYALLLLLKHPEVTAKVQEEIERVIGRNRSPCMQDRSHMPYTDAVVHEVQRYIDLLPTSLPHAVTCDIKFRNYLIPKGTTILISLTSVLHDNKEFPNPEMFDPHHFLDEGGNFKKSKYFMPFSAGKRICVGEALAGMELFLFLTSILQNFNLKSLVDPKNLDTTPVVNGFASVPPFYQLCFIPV
T2 sequence (P35968 whole entry): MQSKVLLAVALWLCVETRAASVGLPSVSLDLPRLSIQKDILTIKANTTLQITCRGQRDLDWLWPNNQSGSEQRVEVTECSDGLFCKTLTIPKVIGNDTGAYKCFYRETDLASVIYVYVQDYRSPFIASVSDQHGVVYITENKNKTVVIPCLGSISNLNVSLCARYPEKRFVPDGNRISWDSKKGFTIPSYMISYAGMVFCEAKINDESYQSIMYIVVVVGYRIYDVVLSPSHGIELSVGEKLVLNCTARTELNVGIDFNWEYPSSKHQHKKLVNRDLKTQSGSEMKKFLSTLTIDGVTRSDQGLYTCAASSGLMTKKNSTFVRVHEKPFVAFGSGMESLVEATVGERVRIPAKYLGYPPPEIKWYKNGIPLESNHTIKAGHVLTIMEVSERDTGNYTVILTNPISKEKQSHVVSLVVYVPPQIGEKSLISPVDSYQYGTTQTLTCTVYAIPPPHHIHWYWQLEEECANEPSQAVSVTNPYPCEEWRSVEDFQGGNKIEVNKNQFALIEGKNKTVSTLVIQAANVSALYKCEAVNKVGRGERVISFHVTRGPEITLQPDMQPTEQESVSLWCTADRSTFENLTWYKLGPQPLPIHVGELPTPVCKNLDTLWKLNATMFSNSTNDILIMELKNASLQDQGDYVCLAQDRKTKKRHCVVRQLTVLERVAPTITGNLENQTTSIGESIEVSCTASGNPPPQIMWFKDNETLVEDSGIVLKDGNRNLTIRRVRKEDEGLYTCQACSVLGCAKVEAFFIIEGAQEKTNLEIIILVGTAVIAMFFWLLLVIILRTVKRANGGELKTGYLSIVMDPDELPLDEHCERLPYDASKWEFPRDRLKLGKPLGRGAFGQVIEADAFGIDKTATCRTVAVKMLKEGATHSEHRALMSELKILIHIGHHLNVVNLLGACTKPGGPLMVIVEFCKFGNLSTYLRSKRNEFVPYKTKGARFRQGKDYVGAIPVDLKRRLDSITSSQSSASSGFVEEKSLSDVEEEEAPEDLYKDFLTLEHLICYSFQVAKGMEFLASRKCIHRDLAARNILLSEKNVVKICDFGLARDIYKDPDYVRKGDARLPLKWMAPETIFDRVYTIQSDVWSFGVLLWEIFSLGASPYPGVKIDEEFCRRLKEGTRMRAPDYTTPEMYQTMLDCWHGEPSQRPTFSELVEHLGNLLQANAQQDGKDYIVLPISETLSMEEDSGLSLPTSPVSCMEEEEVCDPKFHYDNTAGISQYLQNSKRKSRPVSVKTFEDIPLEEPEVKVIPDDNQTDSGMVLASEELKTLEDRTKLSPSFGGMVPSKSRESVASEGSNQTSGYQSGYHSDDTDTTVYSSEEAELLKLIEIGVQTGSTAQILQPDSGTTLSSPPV
T1 sequence (P08684 whole entry): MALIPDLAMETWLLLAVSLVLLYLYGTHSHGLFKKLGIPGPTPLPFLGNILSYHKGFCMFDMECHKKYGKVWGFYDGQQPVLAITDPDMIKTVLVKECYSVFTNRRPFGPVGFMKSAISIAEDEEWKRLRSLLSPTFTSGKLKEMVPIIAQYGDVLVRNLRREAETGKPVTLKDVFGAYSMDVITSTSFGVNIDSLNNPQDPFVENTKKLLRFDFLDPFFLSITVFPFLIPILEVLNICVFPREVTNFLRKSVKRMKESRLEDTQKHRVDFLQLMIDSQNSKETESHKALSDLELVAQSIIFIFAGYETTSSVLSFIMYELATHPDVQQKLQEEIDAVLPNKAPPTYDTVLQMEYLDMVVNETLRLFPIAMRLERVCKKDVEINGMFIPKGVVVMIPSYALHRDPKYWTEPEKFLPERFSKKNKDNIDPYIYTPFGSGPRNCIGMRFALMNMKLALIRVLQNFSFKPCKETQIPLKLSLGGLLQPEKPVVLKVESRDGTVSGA

By pIC50 is commonly meant the negative decadic logarithm of the IC50, by convention in mol/L. Consider `Cc1c2ccc(N(C)c3ccnc(Nc4cccc(S(N)(=O)=O)c4)n3)cc2nn1C`, for which the pIC50 in series [1] was 4.51; in series [2], 4.80; in [3] it was 4.80; in [4], 7.64; in [5], 5.85; in series [6] it was 4.70.
Consider `Cc1ccc(Nc2ccnc(Nc3cccc(Br)c3)n2)cc1O`, for which the pIC50 in series [7] was 6.27; in series [8] it was 5.46; in series [9], 8.20.
For the molecule `Fc1cnc(Nc2cccc(Br)c2)nc1Nc1cccc(Br)c1`, in series [9], the pIC50 was 6.40.
What is called bioavailability is the share of a dose that reaches the circulation, judged against a reference dose that is usually intravenous. As usually defined, the clearance is the volume of plasma or blood freed of the substance per unit of time. With `CCS(=O)(=O)c1ccc(OC)c(Nc2nccc(N(C)c3ccc4c(C)n[nH]c4c3)n2)c1`, the bioavailability in [10] worked out at 65%. The clearance in series [11] was determined as 10 mL/min/kg.
In the case of `Cc1c2ccc(N(C)c3ccnc(Nc4cccc(S(N)(=O)=O)c4)n3)cc2nn1Cc1ccccc1`, the pIC50 in [1] was 4.10; in series [2] it was 4.18; in [3] it was 4.13; in series [4] it was 4.96; in series [5] it was 6.30; in series [6], 5.85.
As for `Cc1nc2cc(N(C)c3ccnc(Nc4cccc(S(N)(=O)=O)c4)n3)ccc2n1C`, the pIC50 in series [1] is 4.35; in [2], 4.48; in series [3], 4.57; in series [4], 5.85; in [5], 5.05; in [6], 4.48.
Turning to `Cc1n[nH]c2cc(N(C)c3ccnc(Nc4cccc(S(N)(=O)=O)c4)n3)ccc12`, the pIC50 is 4.80 in series [1]; 5.32 in series [2]; 5.12 in series [3]; 7.03 in series [4]; 6.15 in series [5]; 5.14 in [6].
As to `CN(c1ccc2cn(C)nc2c1)c1ccnc(Nc2cccc(S(N)(=O)=O)c2)n1`, the pIC50 is 5.41 in [1]; 4.74 in series [2]; 5.33 in series [3]; 6.96 in series [4]; 5.54 in series [5]; 5.04 in [6].
On to `COc1cc2ncnc(Nc3ccc(C)c(O)c3)c2cc1OC`, for which the pIC50 in [12] is 9.22.
In the case of `Cc1nc2ccc(N(C)c3ccnc(Nc4cccc(S(N)(=O)=O)c4)n3)cc2n1C`, the pIC50 is 5.77 in series [1]; 4.60 in series [2]; 4.59 in series [3]; 5.55 in series [4]; 4.82 in series [5]; 4.59 in series [6].
Take `COc1cc2ncnc(Nc3ccc4c(C)n[nH]c4c3)c2cc1OC`: the pIC50 in series [9] was 8.77.
With `CCS(=O)(=O)c1ccc(OC)c(Nc2nccc(Nc3ccc4c(C)n[nH]c4c3)n2)c1`, the negative logarithm of the IC50 (pIC50) in [7] was 6.89; in [8], 4.89. The molecule further yielded a bioavailability in series [10] of 28%. The clearance in [11] is 40 mL/min/kg.
`COc1cc(Nc2nccc(Nc3ccc4c(C)n[nH]c4c3)n2)cc(OC)c1OC` [GW612286X] gave a pIC50 in series [7] of 6.74. Moreover, the bioavailability in [10] was determined as 85%. Also, in series [11], the clearance is 16 mL/min/kg.
Turning to `Cc1nn(C)c2cc(N(C)c3ccnc(Nc4cccc(S(N)(=O)=O)c4)n3)ccc12` [GW770220A], the pIC50 in [1] was 5.77; in [2], 5.20; in [3] it was 4.89; in series [4], 5.85; in [5] it was 6.00; in series [6] it was 5.03.
What is called inhibition in vivo is the change of the read-out against control, counted positive when it falls. A word on the AUC(0-inf): it is the area under the concentration-time curve extrapolated to infinity. Turning to `Cc1ccc(Nc2nccc(N(C)c3ccc4c(C)n(C)nc4c3)n2)cc1S(N)(=O)=O` [PAZOPANIB], the concentration at 12 h in [13] worked out at 38500 ng/mL; in series [25] it was 24800 ng/mL; in [27], 6320 ng/mL. Further, the figures for the bioavailability in series [10], in series [18] and in series [22] were 72%, 47% and 65%, respectively. For the same molecule, the inhibition in vivo at 10 mg/kg was 16% in series [14], 0% in series [17], 99% in series [23] and 32% in [33]. In addition, the inhibition in vivo at 30 mg/kg is 59% in series [15], 57% in series [16], 102% in [32] and 35% in [34]. Moreover, the clearance in series [19], in [11] and in series [30] was 1.4 mL/min/kg each time. Besides, the inhibition in vivo at 100 mg/kg in series [20] amounted to 69%; in series [21], 110%; in series [29], 55%; in series [31] it was 83%. Besides, the results for the area under the curve AUC(0-inf) in series [24], in series [26] and in series [35] were 220 µg·h/mL, 1140 µg·h/mL and 657 µg·h/mL, respectively. In series [28], the fraction unbound was < 0.001.
In the case of `COc1cc2/c(=N/c3ccc(Br)cc3F)nc[nH]c2cc1OCC1CCN(C)CC1` [VANDETANIB], the pIC50 in series [7] is 6.40.
